Calls of active or inactive are those of the source. The calls are words filed in the database; no cut-off is given here.
Assays:
[1] = system: NCI-H23; test: Antiproliferative activity against human NCI-H23 cells assessed as reduction in cell proliferation measured after 72 hrs by celltiter-glo assay; format: functional, cell-based; conditions: NCI-H23, 72 h
Summary of the method: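 Cells in RPMI 1640 with 10% heat-inactivated FBS at 37°C and 5% CO₂ were seeded at 2 to 3 × 10³ per well. […] Growth was read as cellular ATP by CellTiter-Glo.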

[2] = system: HCC70; test: Synergistic antiproliferative activity against human HCC70 cells assessed as combination index at ED50 measured after 72 hrs in presence of lapatinib by celltiter-glo assay; format: functional
Summary of the method: (§1)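 Cells grown in RPMI 1640 with 10% heat-inactivated FBS at 37°C, 5% CO₂. Seeded at 2 to 3 × 10³ per well; drugs added 24 h later. […] Viability read as cellular ATP by CellTiter-Glo. CI calculated by Chou–Talalay from median-effect plots at ED50, ED75 and ED90.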

[3] = system: SK-OV-3; test: Synergistic antiproliferative activity against human SK-OV-3 cells assessed as combination index at ED75 measured after 72 hrs in presence of lapatinib by celltiter-glo assay; format: functional
[4] = system: NCI-N87; test: Synergistic antiproliferative activity against human NCI-N87 cells assessed as combination index at ED90 measured after 72 hrs in presence of lapatinib by celltiter-glo assay; format: functional
[5] = system: NCI-H292; test: Antitumor activity against human NCI-H292 cells xenografted in CD-1 mouse assessed as tumor growth suppression at 360 mg/kg, po administered once a week for 2 weeks and measured twice a week during compound dosing by caliper method; format: functional, organism-based
Summary of the method: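 Female CD1-nude mice carried s.c. NCI-H292 cells in Matrigel/PBS and were randomized at 0.2 cm³, n = 5. […] MK-2206 (30% Captisol) was given 2 h later at 120 mg/kg po on days 0, 2, 4, 7, 9, 11, or at 360 mg/kg on days 0 and 7. Control received vehicle. Caliper volume twice weekly.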

[6] = system: NCI-N87; test: Synergistic antiproliferative activity against human NCI-N87 cells assessed as combination index at ED50 treated 24 hrs prior to lapatinib and measured after 72 hrs by celltiter-glo assay; format: functional; conditions: time 96 hrs
[7] = system: MDA-MB-468; test: Synergistic antiproliferative activity against human MDA-MB-468 cells assessed as combination index at ED50 measured after 96 hrs in presence of lapatinib by celltiter-glo assay; format: functional
[8] = system: SK-BR-3; test: Synergistic antiproliferative activity against human SK-BR-3 cells assessed as combination index at ED75 treated 24 hrs prior to lapatinib and measured after 72 hrs by celltiter-glo assay; format: functional; conditions: time 96 hrs
[9] = system: NCI-N87; test: Synergistic antiproliferative activity against human NCI-N87 cells assessed as combination index at ED90 treated 24 hrs prior to lapatinib and measured after 72 hrs by celltiter-glo assay; format: functional; conditions: time 96 hrs
[10] = system: HCC70; test: Induction of apoptosis in human HCC70 cells assessed as increase in caspase-3/7 activity at 3 umol/L measured after 48 hrs in presence of lapatinib by caspase-glo 3/7 assay relative to control; format: functional; conditions: dose 3 µmol/L
Summary of the method: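 HCC70 cells were grown in RPMI 1640 with 10% heat-inactivated FBS at 37°C in 5% CO₂. They were exposed for 48 h to MK-2206 (0, 0.03, 0.3, 3 µmol/L), with or without lapatinib (0, 1, 3, 5, 10 µmol/L). Caspase-3/7 activity was read by Caspase-Glo 3/7 luminescence and expressed as fold induction over the DMSO vehicle control. The experiment was run twice, and representative data were reported.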

[11] = system: BT-474; test: Synergistic antiproliferative activity against human BT-474 cells assessed as combination index at ED50 preincubated for 24 hrs followed by compound washout and subsequent docetaxel addition and measured after 72 hrs by celltiter-glo assay; format: functional
Summary of the method: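 Sequential schedule. Cells were seeded at 2 to 3 × 10³ per well in RPMI 1640 with 10% FBS and dosed 24 h after plating. They were exposed to the Akt inhibitor for 24 h, washed free of it, then given docetaxel for a further 72 h. Fixed concentration ratios spanned each agent's IC₅₀. ATP was read by CellTiter-Glo, and Chou–Talalay CI was calculated at ED50, ED75 and ED90.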

[12] = system: BT-474; test: Synergistic antiproliferative activity against docetaxel pretreated human BT-474 cells assessed as combination index at ED75 measured after 72 hrs by celltiter-glo assay; format: functional
[13] = system: BT-474; test: Synergistic antiproliferative activity against human BT-474 cells assessed as combination index at ED90 measured after 72 hrs in presence of docetaxel by celltiter-glo assay; format: functional; summary of the method: as §1
[14] = system: MDA-MB-231; test: Synergistic antiproliferative activity against human MDA-MB-231 cells assessed as combination index at ED50 measured after 72 hrs in presence of docetaxel by celltiter-glo assay; format: functional; summary of the method: as §1
[15] = system: ZR-75-1; test: Synergistic antiproliferative activity against human ZR-75-1 cells assessed as combination index at ED90 measured after 72 hrs in presence of docetaxel by celltiter-glo assay; format: functional
[16] = system: A2780; test: Synergistic antiproliferative activity against human A2780 cells assessed as combination index at ED50 measured after 72 hrs in presence of doxorubicin by celltiter-glo assay; format: functional
Summary of the method: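 Cells were seeded at 2–3 × 10³ per well in RPMI 1640 with 10% FBS. At 24 h, MK-2206 and the partner drug were added simultaneously at constant concentration ratios spanning each agent's IC₅₀, for 72 h. Growth was read as cellular ATP by CellTiter-Glo. CI was taken from median-effect plots of each agent alone and in combination (Chou–Talalay), at ED₅₀, ED₇₅ and ED₉₀.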

[17] = system: A2780; test: Induction of apoptosis in human A2780 cells assessed as increase in caspase-3/7 activity measured after 48 hrs in presence of carboplatin by caspase-glo 3/7 assay; format: functional, cell-based; conditions: dose 0.0625-1 µM
[18] = system: NCI-H460; test: Antitumor activity against human NCI-H460 cells xenografted in CD1 nude mouse assessed as reduction in tumor volume at 120 mg/kg, po administered 3 times per week for 2 weeks in presence of gemcitabine by caliper method; format: functional, organism-based
Summary of the method: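 NCI-H460 cells were injected s.c. in Matrigel/PBS into CD1-nude mice (female in the carboplatin study). Mice were randomized at 0.2 cm³, n = 5. Carboplatin was given at 50 mg/kg or gemcitabine at 100 mg/kg, i.v. in saline, on days 0 and 7. MK-2206 (30% Captisol) was given at 120 mg/kg po on days 0, 2, 4, 7, 9, 11. Tumors measured by caliper twice weekly.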

[19] = system: NCI-H460; test: Induction of apoptosis in human NCI-H460 cells assessed as fold induction of capsase-3/7 activity measured after 24 to 48 hrs in presence of carboplatin by caspase-glo 3/7 assay; format: functional; conditions: time 24-48 hrs
[20] = system: NCI-H661; test: Induction of apoptosis in human NCI-H661 cells assessed as fold induction of capsase-3/7 activity measured after 24 to 48 hrs in presence of carboplatin by caspase-glo 3/7 assay; format: functional; conditions: time 24-48 hrs
[21] = system: NCI-H1703; test: Induction of apoptosis in human NCI-H1703 cells assessed as fold induction of capsase-3/7 activity measured after 24 to 48 hrs in presence of carboplatin by caspase-glo 3/7 assay; format: functional; conditions: time 24-48 hrs

Compound: Cl.NC1(c2ccc(-c3nc4ccn5c(=O)[nH]nc5c4cc3-c3ccccc3)cc2)CCC1
- IC50 [1]: 14.1 µM
- CI50 [2]: 0.46
- CI75 [3]: 0.13
- CI90 [4]: 0.69
- Activity [5]: Active
- CI50 [6]: 0.18
- CI50 [7]: 0.18
- CI75 [8]: 0.18
- CI90 [9]: 0.18
- fold change (FC) [10]: 7
- CI50 [11]: 1.6
- CI75 [12]: 0.5
- CI90 [13]: 0.7
- CI50 [14]: 0.9
- CI90 [15]: 0.4
- CI50 [16]: 0.7
- Activity [17]: Dose-Dependent Effect
- Activity [18]: Active
- fold change (FC) [19]: 1.4
- fold change (FC) [20]: 2
- fold change (FC) [21]: 1.3
